{"data": "Measurements of several laboratories", "HRH2": "Histamine H2 receptor (HRH2, Homo sapiens, UniProt P25021)", "Tspo": "Translocator protein (Tspo, Rattus norvegicus, UniProt P16257)", "ADRA1A": "Alpha-1A adrenergic receptor (ADRA1A, Homo sapiens, UniProt P35348)", "note": "pKi: −log10 of the molar value."}
{"Structure (SMILES)": "CNc1nc2cc(OCCCCN3CCC(c4cccc(Cl)c4Cl)CC3)ccc2s1", "target": "HRH2", "read-out": "ligand displacement", "technique": "radioligand", "pKi": 6.48}
{"Structure (SMILES)": "CN1CC(Oc2cnc(C#N)cc2-c2ccn3nc(NC(=O)C4CC4)cc3c2)C1", "target": "Receptor-interacting serine/threonine-protein kinase 2 (RIPK2, Homo sapiens, UniProt O43353)", "read-out": "enzyme activity", "action": "inhibitor", "pKi": 7.02}
{"Structure (SMILES)": "CC[Si](C#Cc1ccc2c(c1)C=C([N+](=O)[O-])C(C(F)(F)F)O2)(CC)CC (stereo not shown)", "target": "Tspo", "read-out": "cell-free assay", "technique": "radioligand", "pKi": 6.30}
{"Structure (SMILES)": "O=C(c1cccc(/N=N/c2cccc(OCCCN3CCCCC3)c2)c1)N1CCCC1", "target": "HRH2", "read-out": "ligand displacement", "technique": "radioligand", "pKi": "< 5.00"}
{"Structure (SMILES)": "CNC(=O)[C@@]12C[C@@H]1[C@@H](n1cnc3c(NC)nc(C#Cc4ccc(Br)s4)nc31)[C@H](O)[C@@H]2O", "target": "Tspo", "read-out": "ligand displacement", "technique": "radioligand", "pKi": "< 5.00"}
{"Structure (SMILES)": "O=C1c2ccccc2CCCN1CCCCN1CCN(c2ccccn2)CC1", "target": "ADRA1A", "read-out": "ligand displacement", "technique": "radioligand", "pKi": 6.06}
{"Structure (SMILES)": "CC1=C(/C=C/C(C)=C/C=C/C(C)=C/c2cc(/C=C/C=C(C)/C=C/C3=C(C)CCCC3(C)C)cc[n+]2CCO)C(C)(C)CCC1", "target": "Sterol 26-hydroxylase, mitochondrial (CYP27A1, Homo sapiens, UniProt Q02318)", "read-out": "enzyme activity", "action": "inhibitor", "pKi": 5.54}
{"Structure (SMILES)": "CNC(=O)[C@@]12C[C@@H]1[C@@H](n1cnc3c(NC)nc(C#Cc4ccc(Cl)s4)nc31)[C@H](O)[C@@H]2O", "target": "Tspo", "read-out": "cell-free assay", "technique": "radioligand", "pKi": 6.07}
{"Structure (SMILES)": "O=C(O)c1cc(O)c2c(c1)C(=O)c1cc(O)cc(O)c1C2=O", "target": "Amine oxidase [flavin-containing] A (MAOA, Homo sapiens, UniProt P21397)", "read-out": "enzyme activity", "action": "inhibitor", "pKi": 4.41}
{"Structure (SMILES)": "CNc1nc(C#Cc2ccc(Cl)s2)nc2c1ncn2[C@H]1[C@H](O)[C@H](O)[C@]2(C(=O)OCCC3CCCCC3)C[C@H]12", "target": "Tspo", "read-out": "ligand displacement", "technique": "radioligand", "pKi": "< 5.00"}
{"Structure (SMILES)": "CC(C)c1nc2cc(OCCCCN3CCN(c4cccc5c4OCCO5)CC3)ccc2s1", "target": "HRH2", "read-out": "ligand displacement", "technique": "radioligand", "pKi": 6.62}
{"Structure (SMILES)": "COc1ccc2c(c1)C(=O)N(CCN1CCN(c3ccccc3OC)CC1)C2", "target": "ADRA1A", "read-out": "ligand displacement", "technique": "radioligand", "pKi": 7.80}
{"Structure (SMILES)": "CNc1nc(C#Cc2ccc(Cl)s2)nc2c1ncn2[C@@H]1O[C@H](C(=O)OC)[C@@H](O)[C@H]1O", "target": "Tspo", "read-out": "ligand displacement", "technique": "radioligand", "pKi": "< 5.00"}
{"Structure (SMILES)": "O=C1c2ccccc2CCN1CCCCN1CCN(c2ccccn2)CC1", "target": "ADRA1A", "read-out": "ligand displacement", "technique": "radioligand", "pKi": 6.26}
{"Structure (SMILES)": "CNC(=O)[C@@]12C[C@@H]1[C@@H](n1ccc3c(NC)ncnc31)[C@H](O)[C@@H]2O", "target": "Tspo", "read-out": "ligand displacement", "technique": "radioligand", "pKi": "< 5.00"}
{"Structure (SMILES)": "COc1cccc(OC)c1OCCNCC1COc2ccccc2O1 (stereo not shown)", "target": "ADRA1A", "read-out": "ligand displacement", "technique": "radioligand", "pKi": 9.74}
